Reference: ChEMBL document CHEMBL1144291, “Synthesis of 9-(2-beta-C-methyl-beta-d-ribofuranosyl)-6-substituted purine derivatives as inhibitors of HCV RNA replication” (Bioorg Med Chem Lett, 2005)

Key:
Hepatitis C virus [1] = experiment: Cytotoxicity concentration to inhibit hepatitis C virus RNA replication in a subgenomic replicon cell line; assay type: functional, Hepacivirus hominis
Summary of the method: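 MTS assay run on samples set up in parallel with the HCV subgenomic replicon cultures.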

Hepatitis C virus [2] = experiment: Inhibition of hepatitis C virus RNA replication in a subgenomic replicon cell line; assay type: functional, organism-based, Hepacivirus hominis
Summary of the method: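 HCV subgenomic replicon cells exposed to compound for 48 h; relative HCV replicon RNA then measured by luciferase reporter assay.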

| Compound | CC50 (Hepatitis C virus [1]) [µM] | EC50 (Hepatitis C virus [2]) [µM] |
| --- | --- | --- |
| CNCCN(C)c1ncnc2c1ncn2C1O[C@H](CO)[C@@H](O)[C@@]1(C)O (stereo not given in full) | 300 | 200 |
| C[C@]1(O)C(n2cnc3c(N4CCOCC4)ncnc32)O[C@H](CO)[C@H]1O (stereo not given in full) | 300 | 100 |
| CCNc1ncnc2c1ncn2C1O[C@H](CO)[C@@H](O)[C@@]1(C)O (stereo not given in full) | 300 | 8 |
| C[C@]1(O)C(n2cnc3c(C(=N)NO)ncnc32)O[C@H](CO)[C@H]1O (stereo not given in full) | 300 | 100 |
| COC(=N)c1ncnc2c1ncn2C1O[C@H](CO)[C@@H](O)[C@@]1(C)O (stereo not given in full) | 300 | 120 |
| C[C@]1(O)C(n2cnc3c(NOCCO)ncnc32)O[C@H](CO)[C@H]1O (stereo not given in full) | 300 | 80 |
| C[C@]1(O)C(n2cnc3c(NCCN)ncnc32)O[C@H](CO)[C@H]1O (stereo not given in full) | 300 | 25 |
| CC1(C)OCC(CNc2ncnc3c2ncn3C2O[C@H](CO)[C@@H](O)[C@@]2(C)O)O1 (stereo not given in full) | 300 | 300 |
| CC(C)NC(=O)N(O)c1ncnc2c1ncn2C1O[C@H](CO)[C@@H](O)[C@@]1(C)O (stereo not given in full) | 300 | 6 |
| CCOc1ccccc1CNc1ncnc2c1ncn2C1O[C@H](CO)[C@@H](O)[C@@]1(C)O (stereo not given in full) | 250 | 50 |
| CCC(=O)N(O)c1ncnc2c1ncn2C1O[C@H](CO)[C@@H](O)[C@@]1(C)O (stereo not given in full) | 300 | 3.3 |
| COc1ncnc2c1ncn2C1O[C@H](COP(=O)(OCCSC(=O)C(C)(C)C)OCCSC(=O)C(C)(C)C)[C@@H](O)[C@@]1(C)O (stereo not given in full) | 300 | 0.1 |
| C[C@]1(O)C(n2cnc3c(NCC4CCCO4)ncnc32)O[C@H](CO)[C@H]1O (stereo not given in full) | 300 | 300 |
| C[C@]1(O)C(n2cnc3c(NO)ncnc32)O[C@H](CO)[C@H]1O (stereo not given in full) | 300 | 1.8 |
| CCNC(=O)N(OC)c1ncnc2c1ncn2C1O[C@H](CO)[C@@H](O)[C@@]1(C)O (stereo not given in full) | 300 | 80 |
| CONc1ncnc2c1ncn2C1O[C@H](CO)[C@@H](O)[C@@]1(C)O (stereo not given in full) | 300 | 4 |
| C[C@]1(O)C(n2cnc3c(N(O)C(=O)Nc4ccccc4)ncnc32)O[C@H](CO)[C@H]1O (stereo not given in full) | 300 | 1.8 |
| CCONc1ncnc2c1ncn2C1O[C@H](CO)[C@@H](O)[C@@]1(C)O (stereo not given in full) | 300 | 30 |
| CSc1ncnc2c1ncn2C1O[C@H](CO)[C@@H](O)[C@@]1(C)O (stereo not given in full) | 300 | 11 |
| C[C@]1(O)C(n2cnc3c(-c4ccco4)ncnc32)O[C@H](CO)[C@H]1O (stereo not given in full) | 300 | 275 |
| CN(C)c1ncnc2c1ncn2C1O[C@H](CO)[C@@H](O)[C@@]1(C)O (stereo not given in full) | 300 | 9 |
| C[C@]1(O)C(n2cnc3c(N4CCCS4)ncnc32)O[C@H](CO)[C@H]1O (stereo not given in full) | 200 | 15 |
| C[C@]1(O)C(n2cnc3c(NCCC(N)=O)ncnc32)O[C@H](CO)[C@H]1O (stereo not given in full) | 300 | 150 |

| Compound | CC50 (Hepatitis C virus [1]) [µM] | EC50 (Hepatitis C virus [2]) [µM] |
| --- | --- | --- |
| C[C@]1(O)C(n2cnc3c2NCN=C3N(CCO)CCO)O[C@H](CO)[C@H]1O (stereo not given in full) | 300 | 20 |
| CC(CNC1=NCNc2c1ncn2C1O[C@H](CO)[C@@H](O)[C@@]1(C)O)c1ccccc1 (stereo not given in full) | 300 | 25 |
| C[C@]1(O)C(n2cnc3c2NCN=C3NCCO)O[C@H](CO)[C@H]1O (stereo not given in full) | 300 | 60 |
| CN(O)c1ncnc2c1ncn2C1O[C@H](CO)[C@@H](O)[C@@]1(C)O (stereo not given in full) | 300 | 4 |
| CON(C)c1ncnc2c1ncn2C1O[C@H](CO)[C@@H](O)[C@@]1(C)O (stereo not given in full) | 300 | 33 |
| CSc1cccc(Nc2ncnc3c2ncn3C2O[C@H](CO)[C@@H](O)[C@@]2(C)O)c1 (stereo not given in full) | 300 | 300 |
| C[C@]1(O)C(n2cnc3c(C(=N)N)ncnc32)O[C@H](CO)[C@H]1O (stereo not given in full) | 300 | 100 |
| C[C@]1(O)C(n2cnc3c(N(O)C(=O)OCc4ccccc4)ncnc32)O[C@H](CO)[C@H]1O (stereo not given in full) | 300 | 20 |
| CCNC(=O)Nc1ncnc2c1ncn2C1O[C@H](CO)[C@@H](O)[C@@]1(C)O (stereo not given in full) | 300 | 80 |
| C[C@]1(O)C(n2cnc3c(-c4ccsc4)ncnc32)O[C@H](CO)[C@H]1O (stereo not given in full) | 300 | 300 |
| CNc1ncnc2c1ncn2C1O[C@H](CO)[C@@H](O)[C@@]1(C)O (stereo not given in full) | 300 | 1 |
| COC(=O)N(O)c1ncnc2c1ncn2C1O[C@H](CO)[C@@H](O)[C@@]1(C)O (stereo not given in full) | 250 | 3 |
| CCOc1ncnc2c1ncn2C1O[C@H](CO)[C@@H](O)[C@@]1(C)O (stereo not given in full) | 300 | 13 |
| C[C@]1(O)C(n2cnc3c(O)ncnc32)O[C@H](CO)[C@H]1O (stereo not given in full) | 300 | 8 |
| CCOc1ncnc2c1ncn2C1O[C@H](COP(=O)(OCCSC(C)=O)OCCSC(C)=O)[C@@H](O)[C@@]1(C)O (stereo not given in full) | 300 | 0.08 |
| C[C@]1(O)C(n2cnc3c2NCN=C3NOCCO)O[C@H](CO)[C@H]1O (stereo not given in full) | 300 | 80 |
| C[C@]1(O)C(n2cnc3c(C(=N)S)ncnc32)O[C@H](CO)[C@H]1O (stereo not given in full) | 300 | 120 |
| COc1ncnc2c1ncn2C1O[C@H](CO)[C@@H](O)[C@@]1(C)O (stereo not given in full) | 300 | 9 |
| CCNC(=O)N(O)c1ncnc2c1ncn2C1O[C@H](CO)[C@@H](O)[C@@]1(C)O (stereo not given in full) | 200 | 2.2 |
| CCNC(=O)N(O)C1=NCNc2c1ncn2C1O[C@H](CO)[C@@H](O)[C@@]1(C)O (stereo not given in full) | 300 | 200 |
| C[C@]1(O)C(n2cnc3c(-c4cccs4)ncnc32)O[C@H](CO)[C@H]1O (stereo not given in full) | 200 | 80 |
| C[C@@]1(O)[C@H](O)[C@@H](CO)O[C@H]1n1cnc2c(N)ncnc21 | 300 | 0.3 |
